Test results reported in ChEMBL document CHEMBL4138126, “Synthesis, antiproliferative, anti-tubulin activity, and docking study of new 1,2,4-triazoles as potential combretastatin analogues” (Eur J Med Chem, 2017).

How the values were obtained:
Format in all cases: functional
M14 = experiment: Growth inhibition of human M14 cells assessed as cell growth at 10 uM after 48 hrs by sulforhodamine B assay; settings: M14, 48 h, read-out: Activity
In short: (§1)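 NCI 60-cell-line panel screen (nine cancer types). Compounds added at single concentration 10^-5 M, cultures incubated 48 h; growth inhibition percentages reported.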

SNB-75 = experiment: Growth inhibition of human SNB75 cells assessed as cell growth at 10 uM after 48 hrs by sulforhodamine B assay; settings: SNB-75, 48 h, read-out: Activity
In short: (§2)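 NCI 60-cell-line panel from nine tumour types (leukaemia, lung, colon, CNS, melanoma, ovarian, renal, prostate, breast). Each compound was added at one single concentration, and cultures were incubated for 48 h. Results are reported as percent growth inhibition.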

Hs-578T = experiment: Growth inhibition of human Hs 578T cells assessed as cell growth at 10 uM after 48 hrs by sulforhodamine B assay; settings: read-out: Activity; in short: as §1
HT-29 = experiment: Growth inhibition of human HT-29 cells assessed as cell growth at 10 uM after 48 hrs by sulforhodamine B assay; settings: HT-29, 48 h, read-out: Activity; in short: as §1
NCI/ADR-RES = experiment: Growth inhibition of human NCI-ADR-RES cells assessed as cell growth at 10 uM after 48 hrs by sulforhodamine B assay; settings: read-out: Activity; in short: as §1
KM12 = experiment: Growth inhibition of human KM12 cells assessed as cell growth at 10 uM after 48 hrs by sulforhodamine B assay; settings: KM12, 48 h, read-out: Activity; in short: as §1
HOP-92 = experiment: Growth inhibition of human HOP92 cells assessed as cell growth at 10 uM after 48 hrs by sulforhodamine B assay; settings: HOP-92, 48 h, read-out: Activity; in short: as §1
RXF 393 = experiment: Growth inhibition of human RXF393 cells assessed as cell growth at 10 uM after 48 hrs by sulforhodamine B assay; settings: RXF 393, 48 h, read-out: Activity; in short: as §1
NCI-H23 = experiment: Growth inhibition of human NCI-H23 cells assessed as cell growth at 10 uM after 48 hrs by sulforhodamine B assay; settings: NCI-H23, 48 h, read-out: Activity; in short: as §1
MDA-MB-231 = experiment: Growth inhibition of human MDA-MB-231 cells assessed as cell growth at 10 uM after 48 hrs by sulforhodamine B assay; settings: MDA-MB-231, 48 h, read-out: Activity; in short: as §1
NCI-H460 = experiment: Growth inhibition of human NCI-H460 cells assessed as cell growth at 10 uM after 48 hrs by sulforhodamine B assay; settings: NCI-H460, 48 h, read-out: Activity; in short: as §1
MOLT-4 = experiment: Growth inhibition of human MOLT4 cells assessed as cell growth at 10 uM after 48 hrs by sulforhodamine B assay; settings: MOLT-4, 48 h, read-out: Activity; in short: as §1
U-251 = experiment: Growth inhibition of human U251 cells assessed as cell growth at 10 uM after 48 hrs by sulforhodamine B assay; settings: U-251, 48 h, read-out: Activity; in short: as §2
OVCAR-4 = experiment: Growth inhibition of human OVCAR4 cells assessed as cell growth at 10 uM after 48 hrs by sulforhodamine B assay; settings: OVCAR-4, 48 h, read-out: Activity; in short: as §1
EKVX = experiment: Growth inhibition of human EKVX cells assessed as cell growth at 10 uM after 48 hrs by sulforhodamine B assay; settings: read-out: Activity; in short: as §1
LOX IMVI = experiment: Growth inhibition of human LOXIMVI cells assessed as cell growth at 10 uM after 48 hrs by sulforhodamine B assay; settings: read-out: Activity; in short: as §1
SF-268 = experiment: Growth inhibition of human SF268 cells assessed as cell growth at 10 uM after 48 hrs by sulforhodamine B assay; settings: SF-268, 48 h, read-out: Activity; in short: as §1
MCF7 = experiment: Growth inhibition of human MCF7 cells assessed as cell growth at 10 uM after 48 hrs by sulforhodamine B assay; settings: MCF7, 48 h, read-out: Activity; in short: as §1
RPMI-8226 = experiment: Growth inhibition of human RPMI8226 cells assessed as cell growth at 10 uM after 48 hrs by sulforhodamine B assay; settings: RPMI-8226, 48 h, read-out: Activity; in short: as §1
COLO 205 = experiment: Growth inhibition of human COLO205 cells assessed as cell growth at 10 uM after 48 hrs by sulforhodamine B assay; settings: COLO 205, 48 h, read-out: Activity; in short: as §1
SNB-19 = experiment: Growth inhibition of human SNB19 cells assessed as cell growth at 10 uM after 48 hrs by sulforhodamine B assay; settings: SNB-19, 48 h, read-out: Activity; in short: as §2
CCRF-CEM = experiment: Growth inhibition of human CCRF-CEM cells assessed as cell growth at 10 uM after 48 hrs by sulforhodamine B assay; settings: read-out: Activity; in short: as §1
T47D = experiment: Growth inhibition of human T47D cells assessed as cell growth at 10 uM after 48 hrs by sulforhodamine B assay; settings: read-out: Activity; in short: as §2
HOP-62 = experiment: Growth inhibition of human HOP62 cells assessed as cell growth at 10 uM after 48 hrs by sulforhodamine B assay; settings: HOP-62, 48 h, read-out: Activity; in short: as §1
Malme-3M = experiment: Growth inhibition of human MALME-3M cells assessed as cell growth at 10 uM after 48 hrs by sulforhodamine B assay; settings: read-out: Activity; in short: as §1
IGROV-1 = experiment: Growth inhibition of human IGROV1 cells assessed as cell growth at 10 uM after 48 hrs by sulforhodamine B assay; settings: IGROV-1, 48 h, read-out: Activity; in short: as §1
SW-620 = experiment: Growth inhibition of human SW620 cells assessed as cell growth at 10 uM after 48 hrs by sulforhodamine B assay; settings: SW-620, 48 h, read-out: Activity; in short: as §2
786-0 = experiment: Growth inhibition of human 786-0 cells assessed as cell growth at 10 uM after 48 hrs by sulforhodamine B assay; settings: 786-0, 48 h, read-out: Activity; in short: as §1
A549 = experiment: Growth inhibition of human A549/ATCC cells assessed as cell growth at 10 uM after 48 hrs by sulforhodamine B assay; settings: A549, 48 h, read-out: Activity; in short: as §1
NCI-H322M = experiment: Growth inhibition of human NCI-H322M cells assessed as cell growth at 10 uM after 48 hrs by sulforhodamine B assay; settings: read-out: Activity; in short: as §1
ACHN = experiment: Growth inhibition of human ACHN cells assessed as cell growth at 10 uM after 48 hrs by sulforhodamine B assay; settings: read-out: Activity; in short: as §1
NCI-H226 = experiment: Growth inhibition of human NCI-H226 cells assessed as cell growth at 10 uM after 48 hrs by sulforhodamine B assay; settings: NCI-H226, 48 h, read-out: Activity; in short: as §1
DU-145 = experiment: Growth inhibition of human DU145 cells assessed as cell growth at 10 uM after 48 hrs by sulforhodamine B assay; settings: DU-145, 48 h, read-out: Activity; in short: as §1
OVCAR-5 = experiment: Growth inhibition of human OVCAR5 cells assessed as cell growth at 10 uM after 48 hrs by sulforhodamine B assay; settings: OVCAR-5, 48 h, read-out: Activity; in short: as §1
MDA-MB-435 = experiment: Growth inhibition of human MDA-MB-435 cells assessed as cell growth at 10 uM after 48 hrs by sulforhodamine B assay; settings: MDA-MB-435, 48 h, read-out: Activity; in short: as §1

Row | SMILES | growth at 10 µM (M14) | growth at 10 µM (SNB-75) | growth at 10 µM (Hs-578T) | growth at 10 µM (HT-29) | growth at 10 µM (NCI/ADR-RES) | growth at 10 µM (KM12) | growth at 10 µM (HOP-92) | growth at 10 µM (RXF 393) | growth at 10 µM (NCI-H23) | growth at 10 µM (MDA-MB-231) | growth at 10 µM (NCI-H460) | growth at 10 µM (MOLT-4) | growth at 10 µM (U-251) | growth at 10 µM (OVCAR-4) | growth at 10 µM (EKVX) | growth at 10 µM (LOX IMVI) | growth at 10 µM (SF-268) | growth at 10 µM (MCF7) | growth at 10 µM (RPMI-8226) | growth at 10 µM (COLO 205) | further results
1 | COc1cccc(-n2nc(C(=O)NCc3ccccc3C)nc2-c2cc(OC)c(OC)c(OC)c2)c1 | 86.7% | 31.7% | 77.6% | 80.2% | 63.1% | 82% | 81.8% | 109% | 84% | 73.5% | 96.4% | 80% | 85% | 81.6% | 73.3% | 78.7% | 85.8% | 82.1% | 95.7% | 84.3% | growth at 10 µM (SNB-19): 83.2%; growth at 10 µM (CCRF-CEM): 104%; growth at 10 µM (T47D): 56.4%; growth at 10 µM (HOP-62): 71%; growth at 10 µM (Malme-3M): 94.7%; growth at 10 µM (IGROV-1): 72%; growth at 10 µM (SW-620): 102%; growth at 10 µM (786-0): 76%; growth at 10 µM (A549): 69.2%; growth at 10 µM (NCI-H322M): 87.5%; growth at 10 µM (ACHN): 90.5%; growth at 10 µM (NCI-H226): 87.9%; growth at 10 µM (DU-145): 94.2%; growth at 10 µM (OVCAR-5): 111%; growth at 10 µM (MDA-MB-435): 85.8%
2 | CCOc1ccc(-n2nc(C(=O)Nc3cc(OC)c(OC)c(OC)c3)nc2-c2cc(OC)c(OC)c(OC)c2)cc1 | 91.5% | 65.6% | 65.6% | 84.6% | 85.8% | 81.8% | 69.9% | 83.8% | 85% | 50.5% | 92.1% | 67.5% | 85.1% | 68.1% | 96.1% | 89% | 92.1% | 83.2% | 55.7% | 80.3% | growth at 10 µM (SNB-19): 82.1%; growth at 10 µM (CCRF-CEM): 66.5%; growth at 10 µM (T47D): 51.4%; growth at 10 µM (HOP-62): 95.7%; growth at 10 µM (Malme-3M): 85.2%; growth at 10 µM (IGROV-1): 90.8%; growth at 10 µM (SW-620): 95.5%; growth at 10 µM (786-0): 77.1%; growth at 10 µM (A549): 86.9%; growth at 10 µM (NCI-H322M): 89.2%; growth at 10 µM (ACHN): 85.7%; growth at 10 µM (NCI-H226): 78.1%; growth at 10 µM (DU-145): 99.1%; growth at 10 µM (OVCAR-5): 102%; growth at 10 µM (MDA-MB-435): 79.6%
3 | COc1cccc(-n2nc(C(=O)NCc3ccccc3OC)nc2-c2cc(OC)c(OC)c(OC)c2)c1 | 99.8% | 63% | 99.9% | 81.3% | 77.4% | 95.6% | 108% | 107% | 90.7% | 93% | 111% | 103% | 97.1% | 90.8% | 91.1% | 95.9% | 95.5% | 98.7% | 100% | 101% | growth at 10 µM (SNB-19): 100%; growth at 10 µM (CCRF-CEM): 107%; growth at 10 µM (T47D): 75.8%; growth at 10 µM (HOP-62): 85.9%; growth at 10 µM (Malme-3M): 99.7%; growth at 10 µM (IGROV-1): 88.5%; growth at 10 µM (SW-620): 111%; growth at 10 µM (786-0): 94%; growth at 10 µM (A549): 92.8%; growth at 10 µM (NCI-H322M): 94.3%; growth at 10 µM (ACHN): 106%; growth at 10 µM (NCI-H226): 96.8%; growth at 10 µM (DU-145): 106%; growth at 10 µM (OVCAR-5): 113%; growth at 10 µM (MDA-MB-435): 90.8%
